# From ChEMBL document CHEMBL5244249, “Discovery of tofacitinib derivatives as orally active antitumor agents based on the scaffold hybridization strategy” (Eur J Med Chem, 2020)
# Activity calls are given as the source filed them. The rule behind the calls is not given here.
# Experiments:
# MGC-803 [1] = experiment: Inhibition of colony formation in human MGC-803 cells at 3 uM incubated for 9 days by crystal violet staining based analysis relative to control; type: functional; conditions: MGC-803, 216 h, time 9 day
# Outline: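 Clonogenic assay: MGC-803 cells grown 9 days with 0, 1, 2 or 3 μM; colonies counted and inhibition rate calculated against untreated control; mean ± SD of three independent experiments.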
# MGC-803 [2] = experiment: Inhibition of cell migration in human MGC-803 cells incubated for 24 hrs by wound healing assay; type: functional, cell-based; conditions: dose 5-10 µM
# Outline: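 Wound-healing scratch assay in MGC-803 monolayers; 24 h exposure to 0, 5, 7.5 or 10 μM; migration quantified; three independent experiments, mean ± SD.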
# MGC-803 [3] = experiment: Induction of apoptosis in human MGC-803 cells assessed as cell debris at 5 to 10 uM incubated for 24 hrs by Hoechst 33342 staining based fluorescence microscopic analysis; type: functional; conditions: dose 5-10 µM
# Outline: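 MGC-803 cells exposed to 0, 5, 7.5 or 10 μM; cell morphology imaged and nuclear morphology examined by staining. Mean ± SD, three independent experiments.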
# MGC-803 [4] = experiment: Induction of apoptosis in human MGC-803 cells assessed as nuclear fragmentation at 5 to 10 uM incubated for 24 hrs by Hoechst 33342 staining based fluorescence microscopic analysis; type: functional, cell-based; conditions: dose 5-10 µM
# Outline: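 MGC-803 cells treated at 0, 5, 7.5 and 10 μM; cell morphology and nuclear morphology (fragmentation, condensation) examined by staining and imaging; three independent experiments, mean ± SD.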
# MGC-803 [5] = experiment: Induction of apoptosis in human MGC-803 cells assessed as early apoptotic cells at 7.5 uM incubated for 24 hrs by Annexin V-FITC/PI staining based flow cytometric analysis (reference value: 3.9 %); type: functional
# MGC-803 [6] = experiment: Induction of apoptosis in human MGC-803 cells assessed as late apoptotic cells at 10 uM incubated for 24 hrs by Annexin V-FITC/PI staining based flow cytometric analysis (reference value: 3.8 %); type: functional
# MGC-803 [7] = experiment: Induction of apoptosis in human MGC-803 cells assessed as early apoptotic cells at 5 uM incubated for 48 hrs by Annexin V-FITC/PI staining based flow cytometric analysis (reference value: 2.5 %); type: functional
# MGC-803 [8] = experiment: Induction of apoptosis in human MGC-803 cells assessed as late apoptotic cells at 5 uM incubated for 48 hrs by Annexin V-FITC/PI staining based flow cytometric analysis (reference value: 0.5 %); type: functional
# MGC-803 [9] = experiment: Induction of apoptosis in human MGC-803 cells assessed as viable cells at 10 uM incubated for 48 hrs by Annexin V-FITC/PI staining based flow cytometric analysis (reference value: 96.7 %); type: functional; conditions: read-out: Activity
# MGC-803 [10] = experiment: Cell cycle arrest in human MGC-803 cells assessed as S phase cells at 5 uM incubated for 24 hrs by RNase/PI staining based flow cytometric analysis (reference value: 27.1%); type: functional
# MGC-803 [11] = experiment: Cell cycle arrest in human MGC-803 cells assessed as S phase cells at 7.5 uM incubated for 24 hrs by RNase/PI staining based flow cytometric analysis (reference value: 27.1%); type: functional
# MGC-803 [12] = experiment: Cell cycle arrest in human MGC-803 cells assessed as G2/M phase cells at 10 uM incubated for 24 hrs by RNase/PI staining based flow cytometric analysis (reference value: 15.11%); type: functional
# MGC-803 [13] = experiment: Induction of mitochondrial dysfunction in human MGC-803 cells assessed as increase in green fluorescence intensity at 5 uM incubated for 24 hrs by JC-1 staining based fluorescence microscopic analysis (reference value: 9.9%); type: functional
# MGC-803 [14] = experiment: Induction of mitochondrial dysfunction in human MGC-803 cells assessed as increase in ratio of green to red fluorescence intensity at 10 uM incubated for 24 hrs by JC-1 staining based fluorescence microscopic analysis; type: functional
# MGC-803 [15] = experiment: Induction of apoptosis in human MGC-803 cells assessed as decrease in Mcl-1 protein expression at 5 to 10 uM incubated for 24 hrs by Western blot analysis; type: functional, cell-based; conditions: dose 5-10 µM
# Outline: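 After 24 h exposure of MGC-803 cells, Bcl-2, Mcl-1, Bax and cytochrome c release assessed by Western blot with band quantitation; mean ± SD from three independent experiments.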
# MGC-803 [16] = experiment: Induction of mitochondrial dysfunction in human MGC-803 cells assessed as upregulation of cleaved caspase-7 expression at 5 to 10 uM incubated for 24 hrs by Western blot analysis; type: functional, cell-based; conditions: dose 5-10 µM
# Outline: (§1)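 Western blot of caspase 9, 3, 7, PARP and γH2A.X in MGC-803 lysates after 24 h exposure to 5, 7.5 or 10 μM; band quantitation; mean ± SD from three independent experiments.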
# MGC-803 [17] = experiment: Induction of mitochondrial dysfunction in human MGC-803 cells assessed as upregulation of gammaH2AX expression at 5 to 10 uM incubated for 24 hrs by Western blot analysis; type: functional, cell-based; conditions: dose 5-10 µM; outline: as §1
# [18] = Activation of MAPK pathway in human MGC-803 cells assessed as change in p38 total expression at 5 to 10 uM incubated for 24 hrs by Western blot analysis; type: cell-based; conditions: dose 5-10 µM
# MGC-803 [19] = experiment: Antiproliferative activity against human MGC-803 cells assessed as decrease in cell viability at 10 uM preincubated with SB203580 for 4 hrs followed by compound addition and measured after 24 hrs by MTT assay; type: functional, cell-based
# Outline: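 MGC-803 cells pre-incubated 4 h with SB203580 (4 μM) or SP600125 (20 μM), then exposed to 10 μM test compound for 24 h; viability by MTT, expressed as percent of control. Mean ± SD, three independent experiments.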
# [20] = Toxicity in SCID mouse xenografted with human MGC-803 cells assessed as effect on general health at 12.5 to 25 mg/kg, IG administered for 21 days; type: organism-based; conditions: in vivo, po, 504 h, dose 12.5-25 mg/kg, time 21 day
# Outline: (§2)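 SCID mice bearing subcutaneous MGC-803 xenografts (right side) dosed with 12.5 or 25 mg/kg over 21 days, 0.5% CMC-Na vehicle as control; body weight and tumor size monitored periodically; major organs examined histopathologically at end; means ± SD.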
# MGC-803 [21] = experiment: Antitumor activity against human MGC-803 cells xenografted in SCID mouse assessed as decrease in average tumor volume at 12.5 to 25 mg/kg, IG administered for 21 days; type: functional, organism-based; conditions: dose 12.5-25 mg/kg, time 21.0 day
# Outline: (§3)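 MGC-803 cells implanted subcutaneously on the right side of SCID mice; dosed at 12.5 or 25 mg/kg in 0.5% CMC-Na (vehicle control) for 21 days. Body weight and tumor size recorded periodically; tumors excised and weighed at end. Means ± SD.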
# MGC-803 [22] = experiment: Antitumor activity against human MGC-803 cells xenografted in SCID mouse assessed as decrease in average tumor weight at 12.5 mg/kg, IG administered for 21 days relative to control; type: functional; set-up: scale not given: the % may be the effect or the level left; conditions: time 21 day; outline: as §3
# MGC-803 [23] = experiment: Antitumor activity against human MGC-803 cells xenografted in SCID mouse assessed as decrease in average tumor weight at 25 mg/kg, IG administered for 21 days relative to control; type: functional; set-up: scale not given: the % may be the effect or the level left; conditions: time 21 day; outline: as §3
# [24] = Toxicity in SCID mouse xenografted with human MGC-803 cells assessed as effect on liver at 12.5 to 25 mg/kg, IG administered for 21 days by H&E staining based histopathological analysis; type: organism-based; conditions: in vivo, po, 504 h, dose 12.5-25 mg/kg, time 21 day; outline: as §2
# [25] = Toxicity in SCID mouse xenografted with human MGC-803 cells assessed as effect on lung at 12.5 to 25 mg/kg, IG administered for 21 days by H&E staining based histopathological analysis; type: organism-based; conditions: in vivo, po, 504 h, dose 12.5-25 mg/kg, time 21 day; outline: as §2
structure (smiles),measurement,setting,value
Cc1cc(N2CC[C@@H](C)[C@@H](N(C)c3ncnc4[nH]ccc34)C2)n2nc(SCc3ccc(C(F)(F)F)cc3)nc2n1,inhibition at 3 µM,MGC-803 [1],73%
same,inhibition,MGC-803 [2],Dose-Dependent Effect
same,Activity,MGC-803 [3],Active
same,Activity,MGC-803 [4],Active
same,Activity,MGC-803 [5],11.5%
same,Activity,MGC-803 [6],28%
same,Activity,MGC-803 [7],8.5%
same,Activity,MGC-803 [8],17.2%
same,viability at 10 µM,MGC-803 [9],17%
same,Activity,MGC-803 [10],30.04%
same,Activity,MGC-803 [11],29.36%
same,Activity,MGC-803 [12],12.82%
same,Activity,MGC-803 [13],27.7%
same,Ratio,MGC-803 [14],<=8.73
same,Activity,MGC-803 [15],Active
same,Activity,MGC-803 [16],Active
same,Activity,MGC-803 [17],Active
same,Activity,[18],inactive
same,Activity,MGC-803 [19],inactive
same,Activity,[20],Non-Toxic
same,Activity,MGC-803 [21],Active
same,Activity,MGC-803 [22],56.8%
same,Activity,MGC-803 [23],53%
same,Activity,[24],Non-Toxic
same,Activity,[25],Non-Toxic
